The IC50 is the concentration needed to halve the response being measured. Read a high IC50 as lower potency.

Data on 2 compounds can be found in ChEMBL document CHEMBL4152257, “Discovery of novel β-carboline/acylhydrazone hybrids as potent antitumor agents and overcome drug resistance” (Eur J Med Chem, 2018).

The subject of one series is A2780/Taxol. Briefly: Antiproliferative activity against human A2780T cells after 48 to 72 hrs by MTT assay. The series is classed as functional, cell-based. In a few lines:
(§1)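 Cells in log phase seeded and allowed to adhere, then exposed to graded compound concentrations for 48 h or 72 h; MTT added for a further 2-3 h, formazan dissolved in DMSO. IC50 taken from dose-response curves; mean ± SD of at least three independent experiments.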
(In general: Tetrazolium dyes change colour on reduction, which living cells bring about.)

The subject of another series is A549. Description: Antiproliferative activity against human A549 cells after 48 to 72 hrs by MTT assay. The series is classed as functional, cell-based. In a few lines: as §1
The nature of series [1]: Resistance index, ratio of IC50 for human A549/TR cells to IC50 for human A549 cells. It counts as functional.
Series [2] is described as follows: Resistance index, ratio of IC50 for human A2780T cells to IC50 for human A2780S cells. The series is classed as functional.
A further series has as its system A549/TR. Description: Antiproliferative activity against human A549/TR cells after 48 to 72 hrs by MTT assay. The series is classed as functional, cell-based. In a few lines:
as §1

The next series relates to A2780S. Briefly: Antiproliferative activity against human A2780S cells after 48 to 72 hrs by MTT assay. It counts as functional, cell-based. A digest of the protocol:
as §1

In another series the test system is Mus musculus. Description: Toxicity in athymic nude Balb/C mouse xenografted with human H460 cells assessed as body weight loss at 30 mg/kg, ip administered once per week measured every 2 days. It counts as organism-based. As to conditions: in vivo, 48 h. A digest of the protocol: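 Nude mice, 5-to-6-week-old females, given 5 × 10^6 H460 cells sc in right flank in HBSS; at 100 mm3 tumour volume randomized, 6 per group. Vehicle; oral 100 mg/kg three times weekly; or ip 30 mg/kg once weekly. Toxicity signs and mortality observed daily; body weight measured every 2 days.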
Background: A xenograft is tissue or cells of one species grown in another, often human tumour cells in immunodeficient mice.

A further series has as its system NCI-H460. Briefly: Antitumor activity against human H460 cells xenografted in athymic nude Balb/C mouse assessed as tumor growth inhibition at 30 mg/kg, ip administered once per week measured every two days relative to control. The series is classed as functional. As to conditions: 48 h, read-out: TGI. In a few lines: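 Nude mice (5-6 weeks old, female) implanted sc in right flank with 5 × 10^6 H460 cells in HBSS; at 100 mm3 tumours, randomised 6 per group to vehicle, oral 100 mg/kg three times weekly, or ip 30 mg/kg once weekly. Tumour volume by caliper every 2 days as (π/6) × length × width²; body weight recorded; inhibition from tumour weights versus control.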

Turning to `CC[C@]1(O)C[C@@H]2CN(CCc3c([nH]c4ccccc34)[C@@](C(=O)OC)(c3cc4c(cc3OC)N(C)[C@H]3[C@@](O)(C(=O)OC)[C@H](OC(C)=O)[C@]5(CC)C=CCN6CC[C@]43[C@@H]65)C2)C1` [VINBLASTINE], the IC50 in the series with A2780/Taxol was 16900 nM; with A549, 19.5 nM; in the series with A549/TR, 248 nM; with A2780S, 15.7 nM. Moreover, the “Ratio IC50” value worked out at 12.72 in series [1] and 1073.76 in series [2].
`CC(=O)O[C@H]1C(=O)[C@@]2(C)[C@H]([C@H](OC(=O)c3ccccc3)[C@]3(O)C[C@H](OC(=O)[C@H](O)[C@@H](NC(=O)c4ccccc4)c4ccccc4)C(C)=C1C3(C)C)[C@]1(OC(C)=O)CO[C@@H]1C[C@@H]2O` [PACLITAXEL]: the IC50 was 73000 nM in the series with A2780/Taxol, 23.2 nM with A549, 759 nM in the series on A549/TR and 18.9 nM in the series on A2780S. Also, the figures for the “Ratio IC50” value in series [1] and in series [2] were 32.76 and 3852.53, respectively. Also, the Activity in the series with Mus musculus is recorded as below 5%. Moreover, the inhibition in vivo at 30 mg/kg with NCI-H460 was 65.2%.
